High-throughput results as filed in PubChem BioAssay.
RGS4 inh: inhibitors of human RGS4; HEK293 M3R/RGS4 inducible, Fluo-4 calcium flux; active compounds read high; triggered by carbachol at its EC20; actives 0.45% (n = 310,000); P49798; B-score at 10 µM;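 active means B-score, a plate-corrected calcium signal, over three deviations above library mean, with baseline fluorescence within five deviations of library mean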;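 further: RGS4 expression induced by doxycycline in cells with stable M3 receptor; B-score is computed from the integrated fluorescence ratio over baseline after carbachol; higher B-score means a larger calcium signal and so more RGS4 inhibition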
MrgX1 PAM: allosterically activates human MrgX1 receptor signaling; B-score at 10 µM; AID 588675; Q96LB2; actives 0.63% (n = 310,000); MrgX1-HEK293, Fluo-4 calcium flux, FDSS; active compounds read high;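 active means plate-corrected calcium response at least 3 library SD above typical, normal starting fluorescence, not activating the receptor alone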;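 further: compound read alongside a low EC10 to EC30 dose of BAM8-22 agonist; peak minus trough fluorescence over baseline measured at the second addition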
Target sequence (Q96LB2 whole entry, looked up): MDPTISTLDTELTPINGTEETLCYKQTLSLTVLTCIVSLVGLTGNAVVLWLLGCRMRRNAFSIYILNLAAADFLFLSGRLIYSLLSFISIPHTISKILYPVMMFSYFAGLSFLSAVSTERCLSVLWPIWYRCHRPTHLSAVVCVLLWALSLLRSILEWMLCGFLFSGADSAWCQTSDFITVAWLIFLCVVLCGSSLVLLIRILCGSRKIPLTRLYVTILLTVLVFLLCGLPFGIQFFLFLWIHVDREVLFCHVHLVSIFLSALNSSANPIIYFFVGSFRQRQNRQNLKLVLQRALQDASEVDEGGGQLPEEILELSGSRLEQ
MrgX1 antagonist: antagonists of human MrgX1 receptor; Q96LB2; actives 1.3% (n = 310,000); AID 588676; MRGX1-HEK293 calcium flux, Fluo-4, BAM8-22 antagonism; active compounds read low; B-score at 10 µM;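 active means calcium-response B-score plate-corrected more than 3 library SD below zero, starting fluorescence within 5 deviations, no agonist response on first addition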;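 further: peak minus trough fluorescence over baseline after final BAM8-22 challenge near maximal dose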
RGS4 act: potentiators or activators of RGS4; AID 463111; HEK293 M3R/inducible RGS4, carbachol calcium flux Fluo4; active compounds read low; actives 0.92% (n = 310,000); B-score at 10 µM;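 active means B-score of the integrated calcium signal more than 4 SD below the library mean, with starting fluorescence not abnormally high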;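 further: negative B-score means reduced calcium response which marks RGS4 activation or potentiation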
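Assay system: Inducible-RGS4 HEK293 cells carrying M3 receptor | Schedule: Compound preincubation 20 min at room temperature before agonist | Signal: Kinetic calcium fluorescence imaging with Fluo4-AM dye, 2 µM | Read-out basis: B score from integrated fluorescence ratio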
MrgX1 ag: human MrgX1 receptor agonism, primary screen; Q96LB2; MrgX1-HEK293 cells, Fluo-4 calcium fluorescence, agonist mode; active compounds read high; B-score at 10 µM; actives 0.44% (n = 310,000);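 active means calcium response B-score plate-corrected fluorescence ratio at least 3 library SD, with starting fluorescence B-score inside 5 SD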
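Material: HEK293 cells stably expressing human MrgX1 receptor | Quantity: 15,000 cells per well | Times: Cells plated overnight, dye loaded 0.5 h 37 °C, 0.5 h room temperature | Measured by: Kinetic Fluo-4 NW fluorescence of intracellular calcium | Control set: Positive and negative controls per plate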
Numbers without * were called inactive; i = inactive; · = no result given. Sampled rows, rich in hits. Any-hit rate of the full collection: about 3.5%.

SMILES	RGS4 inh	MrgX1 PAM	MrgX1 antagonist	RGS4 act	MrgX1 ag
CC(Cc1cccs1)NC(=O)Nc1ccc(F)cc1 (configuration not stated)	i	i	i	i	i
COc1ccc(C(=O)N/C(=C\c2cccc([N+](=O)[O-])c2)C(=O)Nc2cccc(C(=O)O)c2)cc1	i	i	-6.86*	i	i
O=[N+]([O-])c1ccccc1/C=N/N1CCN(c2ccc(Cl)cc2)CC1	i	i	i	i	i
O=C(NC(Nc1nc2ccc([N+](=O)[O-])cc2s1)(C(F)(F)F)C(F)(F)F)c1ccccc1Cl	i	i	-5.51*	i	i
Cc1ccc(C2=NNC3(CCOC(C)(C)C3)S2)cc1 (configuration not stated)	i	i	i	i	i
O=C(Nc1nccs1)[C@@H]1CC=C[C@@H]2CCN(Cc3ccccc3)C(=O)[C@@H]21	i	i	i	i	i
Cc1ccccc1CC1SC(N)=NC1=O (configuration not stated)	i	i	i	i	i
O=C1C(SCCO)=C(SCCO)C(=O)c2ccccc21	·	i	-12.6*	·	i
O=C(c1ccc(S(=O)(=O)Cc2cc(F)ccc2F)c([N+](=O)[O-])c1)N1CCCC1	i	7.2*	i	i	i
CC12CCC(C/C1=N/OC(=O)c1cccc([N+](=O)[O-])c1)C2(C)C (configuration not stated)	i	9.84*	i	i	i
Cc1ccc(S(=O)(=O)N(C)C)cc1NC(=O)COC(=O)Cc1cccs1	i	i	i	i	i
CCCN(CCC)C(=O)c1cc([N+](=O)[O-])cc2c1-c1ccc([N+](=O)[O-])cc1C2=C(C#N)C#N	i	i	i	i	i
COC(=O)c1c(NC(=O)Cc2ccccc2)sc(C)c1C	i	i	i	i	i
O=C1OC(c2ccc(F)cc2)=C/C1=C\c1ccc([N+](=O)[O-])o1	i	i	-7.82*	i	i
Cc1csc(N/N=C/c2ccccc2F)n1	i	i	i	i	i
CCOC(=O)c1ccc(NC(=O)NCc2cccnc2)cc1	i	i	i	i	i
Cn1c(=O)c([N+](=O)[O-])c(-n2cnc3ccccc32)c2ccccc21	i	i	i	i	26.8*
O=C(O)c1ccc(NC(=O)C2(c3ccccc3)CCCC2)cc1	i	i	i	i	i
O=C(N/N=C/c1ccc(O)c(O)c1)NC12CC3CC(CC(C3)C1)C2	5.07*	i	i	i	i
COc1cccc2sc(Nc3nc(-c4ccccn4)cs3)nc12	i	7.81*	i	-8.67*	i
CCN(C(=O)COC(=O)c1ccc(F)c(S(=O)(=O)N2CCOCC2)c1)C1CCS(=O)(=O)C1 (configuration not stated)	i	i	i	i	i
COc1ccc(Nc2nc(-c3ccccc3F)nc3ccccc23)cc1OC	i	i	i	-7.19*	i
CC(C)N(CCC(=O)c1ccc2ccccc2c1)Cc1ccccc1	·	i	i	·	38.9*
CCc1ccc(CN2CCC(Oc3ccc(C(=O)N4CCCCC4)cc3)CC2)cc1	i	i	i	-7.18*	i
CCC(=O)Oc1ccc2c(C)cc(=O)oc2c1C(=O)CC	i	6.89*	i	i	i
CCN(CC)CCCNC(=O)c1[nH]c2ccccc2c1Sc1ccc(Cl)cc1	i	i	i	i	i
Cc1cnc(CN(C)C(=O)c2ccc3oc(Cc4ccc(Cl)cc4)nc3c2)[nH]1	i	i	i	-7.18*	i
CC(=O)c1cn(C2OC(CO)C3OC(C)(C)OC32)c(=O)n(C)c1=O (configuration not stated)	i	i	i	i	i
Nc1ncn(C2O[C@H](CO)[C@@H](O)[C@H]2O)c(=O)n1 (some centres not stated)	·	i	i	·	i
CC/C(=N\NC(=O)c1ccncc1)C12CC3CC(CC(C3)C1)C2	i	i	i	i	i
